Source: ChEMBL document CHEMBL4014336 (J Med Chem, 2017)

Experiments:
[1] = system: Cynomolgus monkey; experiment: Toxicity in cynomolgus monkey assessed as HPA axis activation by measuring increase in cortisol level at 10 mg/kg for 7 days; type: organism-based, Macaca fascicularis; conditions: in vivo, 168 h
[2] = system: Cynomolgus monkey; experiment: In vivo inhibition of 11beta-HSD1 in non-fasting diet-induced obese cynomolgus monkey assessed as decrease in corticosterone excursion in plasma pretreated via oral gavage for 30 mins followed by DHC administration measured up to 60 mins by enzyme immunosorbent assay; type: functional; conditions: Macaca fascicularis
Outline: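 Cynomolgus monkeys given test compound at a predetermined time before the experiment, chosen from its pharmacokinetics. Substrate DHC (rodent substrate, used in place of cortisone) given afterwards. Blood sampled at various times. Design otherwise similar to the mouse DHC challenge.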

[3] = system: Cynomolgus monkey; experiment: Toxicity in cynomolgus monkey assessed as HPA axis activation by measuring increase in DHEA level at 10 mg/kg for 7 days; type: organism-based, Macaca fascicularis; conditions: in vivo, 168 h
[4] = system: Cynomolgus monkey; experiment: Toxicity in cynomolgus monkey assessed as HPA axis activation by measuring increase in DHEAS level at 10 mg/kg for 7 days; type: organism-based, Macaca fascicularis; conditions: in vivo, 168 h
[5] = Metabolic stability in human liver microsomes assessed as UGT-mediated glucuronidation of compound by measuring half life in presence of UDPGA; type: ADME
Outline: (§1)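 Liver microsomal glucuronidation incubations in the presence of UDPGA; parent half-life determined.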

[6] = Metabolic stability in mouse liver microsomes assessed as UGT-mediated glucuronidation of compound by measuring half life in presence of UDPGA; type: ADME; outline: as §1
[7] = target: T1, Nuclear receptor subfamily 1 group I member 2 (Homo sapiens, UniProt O75469); experiment: Activation of PXR (unknown origin); type: ADME
T1 sequence (O75469 whole entry): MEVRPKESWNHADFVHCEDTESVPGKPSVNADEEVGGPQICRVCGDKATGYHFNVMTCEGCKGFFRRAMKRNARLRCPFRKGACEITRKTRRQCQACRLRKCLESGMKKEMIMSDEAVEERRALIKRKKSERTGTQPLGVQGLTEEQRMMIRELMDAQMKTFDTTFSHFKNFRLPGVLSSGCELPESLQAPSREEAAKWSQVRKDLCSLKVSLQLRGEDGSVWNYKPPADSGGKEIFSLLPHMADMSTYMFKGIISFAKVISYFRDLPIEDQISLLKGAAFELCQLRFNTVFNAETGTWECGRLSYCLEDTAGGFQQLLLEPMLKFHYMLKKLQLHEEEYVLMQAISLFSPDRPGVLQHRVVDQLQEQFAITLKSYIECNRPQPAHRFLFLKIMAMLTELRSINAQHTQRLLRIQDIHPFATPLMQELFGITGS
Outline: (§2)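 PXR transactivation assay; EC50 and maximal activation (Ymax, % of control) reported.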

[8] = (§3) Metabolic stability in mouse liver microsomes assessed as parent compound remaining after 10 mins; type: ADME, microsome; conditions: liver microsomes, read-out: Stability
Outline: (§4)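 Parent compound remaining after a 10 min incubation with human, mouse or rat liver microsomes.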

[9] = (§5) Metabolic stability in human liver microsomes assessed as parent compound remaining after 10 mins; type: ADME, microsome; conditions: liver microsomes, read-out: Stability; outline: as §4
[10] = (§6) Metabolic stability in rat liver microsomes assessed as parent compound remaining after 10 mins; type: ADME, microsome; conditions: liver microsomes, read-out: Stability; outline: as §4
[11] = target: 11-beta-hydroxysteroid dehydrogenase 1 (Mus musculus, UniProt P50172)
[12] = target: PXR (Homo sapiens, UniProt O75469); experiment: Activation of PXR (unknown origin) relative to control; type: ADME; outline: as §2
[13] = system: Liver; experiment: as §6; type: ADME, microsome; conditions: microsomes, 10 min; outline: as §4
[14] = system: Liver; experiment: as §3; type: ADME, microsome; conditions: microsomes, 10 min; outline: as §4
[15] = system: Liver; experiment: as §5; type: ADME, microsome; conditions: microsomes, 10 min; outline: as §4
[16] = Inhibition of cynomolgus monkey 11beta-HSD1; design: species or system Macaca fascicularis
[17] = system: Mus musculus; experiment: In vivo inhibition of 11beta-HSD1 in po dosed non-fasting diet-induced obese mouse assessed as decrease in corticosterone excursion in plasma pretreated for 60 mins followed by DHC administration measured up to 120 mins by enzyme immunosorbent assay; type: functional
Outline: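 Nonfasting diet-induced obese male mice, groups of n = 6 matched for body weight; tail bleed at −60 min, then oral vehicle (0.5% Methocel, 0.1% Tween 80 in water) or drug. At 60 min, bleed and oral DHC 10 mg/kg. Bleeds at 30, 60 and 120 min post-DHC. Plasma corticosterone measured by enzyme immunosorbent assay; drug levels in terminal bleed.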

Chain of 11-beta-hydroxysteroid dehydrogenase 1 (P50172 whole entry): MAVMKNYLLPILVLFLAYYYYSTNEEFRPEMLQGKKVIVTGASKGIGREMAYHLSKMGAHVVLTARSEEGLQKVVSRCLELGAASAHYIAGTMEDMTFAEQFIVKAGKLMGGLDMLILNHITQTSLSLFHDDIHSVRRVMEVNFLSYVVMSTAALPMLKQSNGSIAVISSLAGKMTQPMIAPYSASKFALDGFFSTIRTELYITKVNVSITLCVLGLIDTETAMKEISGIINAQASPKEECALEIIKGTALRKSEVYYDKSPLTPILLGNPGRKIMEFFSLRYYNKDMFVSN

remaining at 10 min [8]	remaining at 10 min [9]	remaining at 10 min [10]	SMILES	also measured
54%	84%	22%	Cc1cccc(C2(CC(=O)N3CC(O)C3)C3CC4CC2CC(C3)C4O)c1 (racemic)	
58%	86%	92%	O=C(CC1(c2cccnc2)C2CC3CC1CC(C2)C3O)N1CC(O)C1 (racemic)	
24%	100%	14%	O=C(CC1(C2CCCCC2)C2CC3CC1CC(C2)C3O)N1CC(O)C1 (racemic)	
92%	95%		O=C(CC1(c2ccc(F)cc2)C2CC3CC1CC(C2)C3O)N1CC(O)C1 (racemic)	Emax [12]: 4%; EC50 [7]: > 50 µM; IC50 [11]: 0.043 µM; Stability [13]: 88%
94%	92%	100%	O=C(CC1(c2ccncc2)C2CC3CC1CC(C2)C3O)N1CC(O)C1 (racemic)	
72%	75%	26%	Cc1ccc(C2(CC(=O)N3CC(O)C3)C3CC4CC2CC(C3)C4O)cc1 (racemic)	
73%	81%	58%	O=C(CC1(c2ccc(Cl)cc2)C2CC3CC1CC(C2)C3O)N1CC(O)C1 (racemic)	
93%	100%	90%	O=C(CC1(c2ccccn2)C2CC3CC1CC(C2)C3O)N1CC(O)C1 (racemic)	
77%	62%	25%	Cc1ccccc1C1(CC(=O)N2CC(O)C2)C2CC3CC1CC(C2)C3O (racemic)	
66%	85%	37%	O=C(CC1(c2cccc(Cl)c2)C2CC3CC1CC(C2)C3O)N1CC(O)C1 (racemic)	
33%	63%	3%	O=C(CC1(Cc2ccccc2)C2CC3CC1CC(C2)C3O)N1CC(O)C1 (racemic)	
71%	98%	70%	COc1ccc(C2(CC(=O)N3CC(O)C3)C3CC4CC2CC(C3)C4O)cc1 (racemic)	
87%	100%	95%	N#Cc1ccc(C2(CC(=O)N3CC(O)C3)C3CC4CC2CC(C3)C4O)cc1 (racemic)	

Further lines, the compound ahead of its results:

SMILES	remaining at 10 min [8]	remaining at 10 min [9]	remaining at 10 min [10]	also measured
O=C(O)CC1(c2ccc(F)cc2)C2CC3CC(C2)CC1C3 (stereo unspecified)				Activity [1]: Toxic; ED50 [2]: 0.3 mg/kg; Activity [3]: Toxic; Activity [4]: Toxic
Fc1ccc(C2(Cc3nnn[nH]3)C3CC4CC(C3)CC2C4)cc1 (stereo unspecified)				half-life [5]: > 2 h; half-life [6]: > 1 h
N#CC12CC3CC(C1)C(CC(=O)N1CC(O)C1)(c1ccc(F)cc1)C(C3)C2 (stereo unspecified)	42%	62%	46%	EC50 [7]: > 50 µM
O=C(CC1(c2ccc(F)cc2)C2CC3CC(C2)CC1C3)N1CC[C@@H]1CO (stereo partly specified)				IC50 [11]: 0.012 µM
O=C(CC1(c2ccc(F)cc2)C2CC3CC(C2)CC1C3)N1CC(O)C1 (stereo unspecified)				Emax [12]: 37%; EC50 [7]: 6.7 µM
NC(=O)C12CC3CC(C1)C(CC(=O)N1CC(O)C1)(c1ccc(F)cc1)C(C3)C2 (stereo unspecified)	73 to 77%	82 to 100%	62 to 79%	EC50 [7]: > 50 µM
O=C(CC1(c2ccc(F)cc2)C2CC3CC(C2)CC1C3)N1CC[C@H]1CO (stereo partly specified)				IC50 [11]: 1.85 µM
NC(=O)CC1(c2ccc(F)cc2)C2CC3CC(C2)CC1C3 (stereo unspecified)				half-life [5]: > 2 h; half-life [6]: > 2 h
COC12CC3CC(C1)C(CC(=O)N1CC(O)C1)(c1ccc(F)cc1)C(C3)C2 (stereo unspecified)	17 to 55%	27 to 72%	6 to 14%	EC50 [7]: > 50 µM
O=C(CC1(c2ccc(F)cc2)C2CC3CC1CC(F)(C3)C2)N1CC(O)C1 (stereo unspecified)	13 to 38%	38 to 69%	5 to 9%	EC50 [7]: > 25 µM
O=C(CC1(c2ccc(F)cc2)C2CC3CC1CC(O)(C3)C2)N1CC(O)C1 (stereo unspecified)	80 to 100%	100%	82 to 85%	EC50 [7]: > 50 µM
NC(=O)C1C2CC3CC1CC(C2)C3(CC(=O)N1CC(O)C1)c1ccc(F)cc1 (racemic)	99%	100%	92%	
O=C(CC1(c2ccc(C(F)(F)F)cc2)C2CC3CC1CC(C2)C3O)N1CC(O)C1 (racemic)	71%	57%	0%	
CC1(O)C2CC3CC(C2)C(CC(=O)N2CC(O)C2)(c2ccc(F)cc2)C1C3 (racemic)	17%	41%	23%	EC50 [7]: > 50 µM
N#CC1C2CC3CC1CC(C2)C3(CC(=O)N1CC(O)C1)c1ccc(F)cc1 (racemic)	47%	53%	27%	
CC1(O)C2CC3CC1CC(C2)C3(CC(=O)N1CC(O)C1)c1ccc(F)cc1 (racemic)	66%	84%	47%	
CS(=O)(=O)c1ccc(C2(CC(=O)N3CC(O)C3)C3CC4CC2CC(C3)C4O)cc1 (racemic)	100%	100%	98%	
O=C(CC1(c2ccc(F)cc2)C2CC3CC(C2)CC1(O)C3)N1CC(O)C1 (racemic)	11%	25%	2%	EC50 [7]: > 50 µM
O=C(CC1(c2ccc(-c3ccncc3)cc2)C2CC3CC1CC(C2)C3O)N1CC(O)C1 (racemic)	42%	28%	53%	
O=C(CC1(c2ccc(-c3ccc(F)cc3)cc2)C2CC3CC1CC(C2)C3O)N1CC(O)C1 (racemic)	10%	39%	5%	
O=C(CC1(c2ccccc2)C2CC3CC1CC(C2)C3O)N1CC(O)C1 (racemic) [BMS-816336]	82%	88%		IC50 [11]: 0.068 µM; Stability [13]: 72%
O=C(CC1(c2ccc(F)cc2)C2CC3CC1CC(C2)C3O)N1CC(O)C1 (single isomer, unassigned; enantiomer 2)				Stability [14]: 82%; Stability [15]: 90%; IC50 [16]: 0.0069 µM; Stability [13]: 75%
O=C(CC1(c2ccc(F)cc2)C2CC3CC1CC(C2)C3O)N1CC(O)C1 (stereo in doubt)				Stability [14]: 78%; Stability [15]: 85%; IC50 [16]: 0.0248 µM; IC50 [11]: 0.15 µM; Stability [13]: 58%
O=C(CC1(c2ccccc2)C2CC3CC1CC(C2)C3O)N1CC(O)C1 (stereo in doubt; form 1)				Stability [14]: 65%; Stability [15]: 89%; IC50 [16]: 0.016 µM; Stability [13]: 36%
O=C(CC1(c2ccccc2)C2CC3CC1CC(C2)C3O)N1CC(O)C1 (stereo in doubt; form 2)				inhibition [17]: Dose-dependent effect
